Assay: Toxicity liver stage against HepG2, at 10uM
Assay type: cell-based
Design: test concentration 10 uM, cell line HepG2-A16-CD81EGFP
Details: human, HepG2-A16-CD81EGFP cells; read-out: INHIBITION
How it was run: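 Uninfected HepG2-A16-CD81EGFP cells, 3 × 10^3 per well, 1536-well, plated on prespotted compound at 10 μM final, parasite-free screening media added to match infected plates; puromycin 10 μM positive, DMSO 0.5% negative; run in parallel with 48 h PbLuc assay at 37 °C, 5% CO2; viability by CellTiter-Glo luminescence, normalized to controls.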

Structure (SMILES)	cytotoxicity at 10 µM
CC(C)NC(=O)NC[C@H]1OC[C@@H](NCc2cccs2)[C@@H]1O	-1.48%
O=C(NC[C@H]1OC[C@@H](NCc2ccccc2F)[C@@H]1O)Nc1ccccc1	-7.3%
COCC(=O)N1CCC(=O)N(C2CCCC2)Cc2cc(F)ccc21	-3.3%
O=S(=O)(c1ccc(Cl)cc1)N1C[C@@H]2CCN[C@@H]2C1	-1.89%
CCc1cnc(N2CCC3(CCN(CC)C3=O)CC2)nc1	1.61%
CNC(=O)N1CCC2(CC1)CN(C)c1ccc(F)cc12	-4.78%
c1ccc(NCc2cn3c(n2)CN(Cc2ccoc2)CC3)nc1	10.4%
Fc1cnc(N2CCOCC3(CCCN(c4cnccn4)C3)C2)nc1 (stereo not drawn)	10.6%
CCN1C(=O)[C@]2(CC[C@@H]3CN(C(=O)NCC(C)C)C[C@@H]32)N=C1C	9.16%
Cc1cc(O)c(OCC(=O)/N=c2\[nH]c(C)cs2)cn1	6.36%
CN(C(=O)c1ccccn1)c1nnc(C2CCOC2)s1 (stereo not drawn)	0.07%
CNC(=O)c1cn[nH]c1C1CCN(Cc2sccc2C)C1 (stereo not drawn)	-21.2%
c1cnc(-c2cnc(N3CCCCC3)nc2C2CCCO2)cn1 (stereo not drawn)	-7.16%
Cc1n[nH]cc1C(=O)N1CCCC(c2cccc(-n3ccnc3)n2)C1 (stereo not drawn)	-9.69%
COc1ccc(C2(c3nc(-c4cnn(C)c4)no3)CCOCC2)cc1	11.4%
Cc1ccc(NC(=O)N2CCC(CO)(Nc3ccccc3)CC2)cc1	-0.405%
Cc1nc(CNc2ccccc2CCC(F)(F)F)cs1	-8.47%
O=C(CC1CCCCC1)N1CCC(O)(C(F)(F)F)C1 (stereo not drawn)	-6.58%
COC(=O)c1ccc(NC(=O)CCc2ccco2)cc1	-10.5%
CCCS(=O)(=O)N1CCCN(CCCOC)CC1	7.53%
O=C(NCC1CCC1)c1ccnc(-n2ccnc2)c1	-3.67%

Structure (SMILES)	cytotoxicity at 10 µM
COc1ccccc1N1CCN(CC(=O)NC(C)c2ccco2)CC1 (stereo not drawn)	-2.58%
CS(=O)(=O)Nc1cccc(CNC(=O)c2cccs2)c1	3.86%
CCCc1cc(C(=O)NCCN2C(=O)c3ccccc3C2=O)[nH]n1	2.29%
CC(C)c1noc(OCC(=O)N(C)C(C)C)n1	-12.6%
NC(=O)CCNC(=O)Cc1cccc(I)c1	-1.08%
O=C(CNc1cccc2c1CCCC2)Nc1ccccc1Br	11.4%
Cc1nn(C)c(N(C)C)c1CNCc1cccc(Cn2cccn2)c1	1.88%
CCN(CC(=O)NC(C)C)S(=O)(=O)N1CCCC(C)C1 (stereo not drawn)	2.77%
COc1cccc2c1N(Cc1nc(C3CC3)no1)CCC2	11.2%
Cc1ncccc1C(=O)Nc1ccc2ccn(CCN(C)C)c2c1	4.08%
CC1CCN(S(=O)(=O)NC2CCCCNC2=O)CC1 (stereo not drawn)	14%
Cc1nc(C(NC(=O)C2CCCC2)c2ccccc2F)no1 (stereo not drawn)	-3.79%
O=C(C[S+]([O-])Cc1ccccc1F)N1CCc2sccc2C1 (stereo not drawn)	-8.02%
CNS(=O)(=O)CC(=O)N(Cc1ccccc1)c1ccc(C)cc1	2.53%
O=C(CN1CCOc2ccc(Cl)cc21)NCc1ncc[nH]1	-0.307%
N#CCCN(CC(F)(F)F)C(=O)c1cc(-n2cccn2)ccn1	8.93%
N#Cc1ccc(OC2CCN(C(=O)COCC3CCCO3)CC2)cc1 (stereo not drawn)	12.9%
CCc1noc(CN(C)C(=O)COc2cccc(Cl)c2C)n1	3.86%
CCN(CC)CCCN1CCC(NC(=O)OC(C)(C)C)CC1	5%
Cc1oc(C(=O)O)cc1S(=O)(=O)Nc1ccc(Cl)c(Cl)c1	-0.532%
CS(=O)(=O)CC1(CNc2ccc(C#N)c(C(F)(F)F)c2)CC1	9.95%

Structure (SMILES)	cytotoxicity at 10 µM
Cc1nc(CC(C)C)sc1C(=O)N1CCC1	15.8%
Cn1cc(CN2CCN(Cc3nccn3C)CC2)cn1	15.5%
O=C(NCCNS(=O)(=O)c1ccc2c(c1)CCCC2)c1ccoc1	0.743%
CC(NCc1ccncc1)c1cc(F)ccc1N1CCN(C)CC1 (stereo not drawn)	-2.98%
COCCN(Cc1ccc(F)cc1Cl)C(=O)c1cccc[n+]1[O-]	8.81%
Cc1ncc(-c2ccnc(N3CC[C@H](O)C3)n2)c(-c2cccnc2)n1	-8.49%
Cc1cccc2c1nc(COCC(=O)O)n2-c1ccc(N)nc1	1.77%
CCN1CCCC(CN2CCn3nc(CNC(=O)N(C)C)cc3C2)C1 (stereo not drawn)	-2.96%
Cc1nc(-c2ccccc2)c(C(=O)N2CCC3(CC(=O)NC3=O)C2)s1 (stereo not drawn)	-3.89%
COCc1cn(C2CCN(C(=O)c3ccc(F)c(C)c3)CC2)nn1	-0.723%
Cc1c(C)c(C)c2[nH]c(-c3cn(C4CCNCC4)nn3)nc2c1C	-0.966%
Cc1[nH]c(=O)[nH]c(=O)c1CN1CCCC(CCc2ccc(F)cc2F)C1 (stereo not drawn)	-1.64%
C[C@@H]1CN(Cc2cc3ccccc3n2C)CC[C@]1(C)O	8.35%
NC(=O)c1ccc(OCCCN2C[C@H](C3CC3)[C@@H](N)C2)cc1	-0.517%
CCN1CC(C(=O)N2CCC(Oc3ccccc3Cl)CC2)CC1=O (stereo not drawn)	-22.4%
Cn1c(Cn2cccn2)nnc1C1CCCN(c2ccncc2F)C1 (stereo not drawn)	-0.773%
CN(CCc1ccccc1)Cc1cc(C(=O)N2CCN(C)C(=O)C2)no1	-11.6%
CNCc1cc(F)ccc1Oc1ccc(F)cc1F	-11%
CC(NC(=O)CSCC#N)c1ccc(F)cc1 (stereo not drawn)	-2.51%
CN(C)c1ccc(C(=O)N2CCCC2c2cnn(C)c2)cn1 (stereo not drawn)	-1.83%
O=C(O)c1cc(S(=O)(=O)Nc2ccc(F)cc2F)cc2c1OCCO2	-1.2%

Structure (SMILES)	cytotoxicity at 10 µM
Cn1cc(CN2CCCN(C(=O)c3ccccn3)CC2)cn1	-0.514%
O=C(c1ccc2c(c1)CCCC2)N1CCN(c2cnccn2)CC1	-1.95%
Cc1cc2n(n1)CC(CNCc1ccc(-n3ccnc3C)nc1)CN2 (stereo not drawn)	-11.7%
COc1ccccc1C(O)CNC(=O)Nc1cccnc1OC (stereo not drawn)	-14.7%
Cc1nc(C2CCCN2C(=O)c2ccc3c(c2)nc(C)n3C)no1 (stereo not drawn)	-9.62%
CCn1cnnc1CNC(=O)N1CCC(C)CC1	2.64%
Cc1nc(C2CCCN2C(=O)Cn2cncn2)no1 (stereo not drawn)	-2.51%
Cc1cnn(CC2CCCCN2C(=O)c2cnc3n[nH]c(C)c3c2)c1 (stereo not drawn)	-26.2%
CCc1nc(CN2CCCN(C(=O)C3CCC3)CC2)cs1	5.41%
CC(C)c1nc(C2CCCN2CCc2ccncc2)no1 (stereo not drawn)	-10.8%
CCOc1ccnc(N2CCN(C(=O)c3cccc(C#N)c3)CC2)n1	-3.34%
O=C(CN1CCCCC1Cn1cncn1)NCCC1=CCCCC1 (stereo not drawn)	-7.59%
O=C(NCCCNc1ccccc1)c1scnc1Cl	1.83%
COCC1CN(Cc2cc(C)on2)Cc2cnn(C)c21 (stereo not drawn)	6.22%
O=C(c1ccccc1)N1CCC[C@]2(C[C@@H](OCc3ccncc3)CO2)C1	5.25%
CN(C)C[C@H]1C[C@@H]2CN(Cc3ccco3)C[C@@H]2O1	-1.66%
O=C(C1CC1)N1CCC2(CCN(Cc3cccc(F)c3)CC2)CC1	-4.07%
O=C(C[C@@H]1COC[C@H]2CN(Cc3ccc(F)cc3)C[C@@H]12)N1CCCCO1	-2.26%
Cc1ccc(CN2CCC3(CC2)CCN(Cc2ccco2)CC3)cc1	2.44%
O=C(NCCNS(=O)(=O)N1CCCCCC1)c1ncccc1O	-6.11%
